Active and inactive are the calls of the source. The rule behind the calls is not given here.
Assays:
Pseudomonas aeruginosa [1] = assay: Antimicrobial activity against multidrug-resistant Pseudomonas aeruginosa A/16575 up to 200 uM after 24 to 48 hrs by broth microdilution method; type: functional, organism-based
A549 [2] = assay: Selectivity index, ratio of IC50 for human MRC5 cells to IC50 for human A549 cells; type: functional
[3] = Cytostatic activity against human K562-TAX cells after 72 hrs by MTT assay; type: functional, cell-based
Method in brief: (§1)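 Cells were seeded at 25,000–30,000 per well and pre-incubated for 24 h at 37°C in 5% CO2. Four-fold compound dilutions were added in duplicate and incubated for 72 h. MTT was added for 1–4 h, and formazan was dissolved in 10% aq SDS (pH 5.5) overnight at 37°C. OD was read at 540 nm. IC50 came from dose-response curves, mean ± SD of eight independent experiments.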

Nucleic Acid [4] = assay: Binding affinity to DNA (unknown origin) assessed as DNA intercalation by UV-visible spectrophotometry in presence of Ni2+; type: nucleic-acid assay
CCRF-CEM [5] = assay: Cell cycle arrest in human CCRF-CEM cells assessed as accumulation at S phase at IC50 after 24 hrs by propidium iodide staining-based flow cytometry; type: functional
Method in brief: (§2)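 Cells were then fixed in 70% ethanol, washed in hypotonic citrate buffer, treated with RNase (50 µg/mL) and stained with propidium iodide. Flow cytometry used a 488 nm laser. Apoptosis was scored as the percentage of particles with propidium content below G0/G1.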

[6] = Cytostatic activity against human CEM-DNR cells after 72 hrs by MTT assay; type: functional, cell-based; method in brief: as §1
Nucleic Acid [7] = assay: Binding affinity to DNA (unknown origin) assessed as DNA intercalation by UV-visible spectrophotometry in presence of Fe3+; type: nucleic-acid assay
[8] = Metal chelating activity of the compound assessed as formation of Mg2+ complex by UV-vis spectrometry; type: physicochemical
CCRF-CEM [9] = assay: Cytostatic activity against human CCRF-CEM cells after 72 hrs by MTT assay; type: functional, cell-based; method in brief: as §1
[10] = Cytostatic activity against human HCT116 cells after 72 hrs by MTT assay; type: functional, cell-based; details: HCT-116, 72 h; method in brief: as §1
[11] = Metal chelating activity of the compound assessed as formation of Ca2+ complex by UV-vis spectrometry; type: physicochemical
CCRF-CEM [12] = assay: Cell cycle arrest in human CCRF-CEM cells assessed as accumulation at S phase at 5 times IC50 after 24 hrs by propidium iodide staining-based flow cytometry; type: functional; method in brief: as §2
Candida parapsilosis = assay: Antifungal activity against Candida parapsilosis up to 200 uM after 24 to 48 hrs by broth microdilution method; type: functional, organism-based
[13] = Metal chelating activity of the compound assessed as formation of Co2+ complex by UV-vis spectrometry; type: physicochemical
CCRF-CEM [14] = assay: Cell cycle arrest in human CCRF-CEM cells assessed as accumulation at G0/G1 phase at 5 times IC50 after 24 hrs by propidium iodide staining-based flow cytometry; type: functional; method in brief: as §2
CCRF-CEM [15] = assay: Cell cycle arrest in human CCRF-CEM cells assessed as accumulation at G2/M phase at IC50 after 24 hrs by propidium iodide staining-based flow cytometry; type: functional; method in brief: as §2
CCRF-CEM [16] = assay: Induction of apoptosis in human CCRF-CEM cells assessed as inhibition of DNA synthesis at IC50 after 24 hrs by propidium iodide/BrdU staining by flow cytometry; type: functional; design: scale not given: the % may be the effect or the level left
[17] = Metal chelating activity of the compound assessed as formation of Fe2+ complex by UV-vis spectrometry; type: physicochemical
CCRF-CEM [18] = assay: Induction of apoptosis in human CCRF-CEM cells assessed as mitotic cells at 5 times IC50 after 24 hrs by pH3Ser10+ labeling-based flow cytometry; type: functional
CCRF-CEM [19] = assay: Induction of apoptosis in human CCRF-CEM cells assessed as apoptotic cells at 5 times IC50 after 24 hrs by propidium iodide staining-based flow cytometry; type: functional; method in brief: as §2
Nucleic Acid [20] = assay: Binding affinity to DNA (unknown origin) assessed as DNA intercalation by UV-visible spectrophotometry in presence of Cu2+; type: nucleic-acid assay
CCRF-CEM [21] = assay: Induction of apoptosis in human CCRF-CEM cells assessed as inhibition of DNA synthesis at 5 times IC50 after 24 hrs by propidium iodide/BrdU staining by flow cytometry; type: functional; design: scale not given: the % may be the effect or the level left
CCRF-CEM [22] = assay: Induction of apoptosis in human CCRF-CEM cells assessed as apoptotic cells at IC50 after 24 hrs by propidium iodide staining-based flow cytometry; type: functional; method in brief: as §2
[23] = Metal chelating activity of the compound assessed as formation of Cr3+ complex by UV-vis spectrometry; type: physicochemical
HCT-116 = assay: Selectivity index, ratio of IC50 for human MRC5 cells to IC50 for human HCT116 cells; type: functional
CCRF-CEM [24] = assay: Induction of apoptosis in human CCRF-CEM cells assessed as mitotic cells at IC50 after 24 hrs by pH3Ser10+ labeling-based flow cytometry; type: functional
Candida tropicalis = assay: Antifungal activity against Candida tropicalis up to 200 uM after 24 to 48 hrs by broth microdilution method; type: functional, organism-based
BJ [25] = assay: Selectivity index, ratio of IC50 for human BJ cells to IC50 for human p53-/- HCT116 cells; type: functional
BJ [26] = assay: Selectivity index, ratio of IC50 for human BJ cells to IC50 for human K562 cells; type: functional
Nucleic Acid [27] = assay: Binding affinity to DNA (unknown origin) assessed as DNA intercalation by UV-visible spectrophotometry; type: nucleic-acid assay
[28] = Metal chelating activity of the compound assessed as formation of Fe3+ complex by UV-vis spectrometry; type: physicochemical
BJ [29] = assay: Cytostatic activity against human BJ cells after 72 hrs by MTT assay; type: ADME, cell-based; method in brief: as §1
Nucleic Acid [30] = assay: Binding affinity to DNA (unknown origin) assessed as DNA intercalation by UV-visible spectrophotometry in presence of Zn2+; type: nucleic-acid assay
CCRF-CEM [31] = assay: Cell cycle arrest in human CCRF-CEM cells assessed as accumulation at G2/M phase at 5 times IC50 after 24 hrs by propidium iodide staining-based flow cytometry; type: functional; method in brief: as §2
[32] = system: Staphylococcus haemolyticus; assay: Antimicrobial activity against methicillin-resistant Staphylococcus haemolyticus A1/16568 up to 200 uM after 24 to 48 hrs by broth microdilution method; type: functional, organism-based
A549 [33] = assay: Selectivity index, ratio of IC50 for human BJ cells to IC50 for human A549 cells; type: functional
Staphylococcus aureus = assay: Antimicrobial activity against Staphylococcus aureus CCM 3953 up to 200 uM after 24 to 48 hrs by broth microdilution method; type: functional, organism-based
[34] = Metal chelating activity of the compound assessed as formation of Ni2+ complex by UV-vis spectrometry; type: physicochemical
[35] = Metal chelating activity of the compound assessed as formation of Cu2+ complex by UV-vis spectrometry; type: physicochemical
Pichia kudriavzevii = assay: Antifungal activity against Candida crusei up to 200 uM after 24 to 48 hrs by broth microdilution method; type: functional, organism-based
A549 [36] = assay: Cytostatic activity against human A549 cells after 72 hrs by MTT assay; type: functional, cell-based; details: A549, 72 h; method in brief: as §1
Enterococcus faecalis = assay: Antimicrobial activity against Enterococcus faecalis CCM 4224 up to 200 uM after 24 to 48 hrs by broth microdilution method; type: functional, organism-based
Pseudomonas aeruginosa [37] = assay: Antimicrobial activity against Pseudomonas aeruginosa CCM 395 up to 200 uM after 24 to 48 hrs by broth microdilution method; type: functional, organism-based
BJ [38] = assay: Selectivity index, ratio of IC50 for human BJ cells to IC50 for human CEM-DNR cells; type: functional

COc1ccc(O)c(/C=N/NC(=O)c2ccc3c4c(ccc3c2)N2Cc3c(ccc5cc(C(=O)N/N=C/c6cc(OC)ccc6O)ccc35)N(C4)C2)c1
Activity (Pseudomonas aeruginosa [1]): inactive
Ratio IC50 (A549 [2]): 123.2
IC50 [3]: 210 nM
Activity (Nucleic Acid [4]): Active
Activity (CCRF-CEM [5]): 54.03%
IC50 [6]: 2140 nM
Activity (Nucleic Acid [7]): Active
Activity [8]: Not Active
IC50 (CCRF-CEM [9]): 180 nM
IC50 [10]: 50 nM
Activity [11]: Not Active
Activity (CCRF-CEM [12]): 48.55%
Activity (Candida parapsilosis): inactive
Activity [13]: Active
Activity (CCRF-CEM [14]): 39.05%
Activity (CCRF-CEM [15]): 15.97%
Activity (CCRF-CEM [16]): 50.98%
Activity [17]: Not Active
Activity (CCRF-CEM [18]): 0.67%
Activity (CCRF-CEM [19]): 21.74%
Activity (Nucleic Acid [20]): Active
Activity (CCRF-CEM [21]): 31.78%
Activity (CCRF-CEM [22]): 12.97%
Activity [23]: Not Active
Ratio IC50 (HCT-116): 622.3
Activity (CCRF-CEM [24]): 0.99%
Activity (Candida tropicalis): inactive
Ratio IC50 (BJ [25]): 495
Ratio IC50 (BJ [26]): 357.2
Activity (Nucleic Acid [27]): inactive
Activity [28]: Active
IC50 (BJ [29]): 57200 nM
Activity (Nucleic Acid [30]): Active
Activity (CCRF-CEM [31]): 12.4%
Activity [32]: inactive
Ratio IC50 (A549 [33]): 123.2
Activity (Staphylococcus aureus): inactive
Activity [34]: Active
Activity [35]: Active
Activity (Pichia kudriavzevii): inactive
IC50 (A549 [36]): 230 nM
Activity (Enterococcus faecalis): inactive
Activity (Pseudomonas aeruginosa [37]): inactive
Ratio IC50 (BJ [38]): 13.3

O=C(NN=C(c1ccccn1)c1ccccn1)c1ccc2c3c(ccc2c1)N1Cc2c(ccc4cc(C(=O)NN=C(c5ccccn5)c5ccccn5)ccc24)N(C3)C1
Activity (Pseudomonas aeruginosa [1]): inactive
Ratio IC50 (A549 [2]): 0.8
IC50 [3]: 560 nM
Activity (Nucleic Acid [4]): Active
Activity (CCRF-CEM [5]): 61.24%
IC50 [6]: 2080 nM
Activity (Nucleic Acid [7]): Active
Activity [8]: Not Active
IC50 (CCRF-CEM [9]): 910 nM
IC50 [10]: 460 nM
Activity [11]: Not Active
Activity (CCRF-CEM [12]): 68.14%
Activity (Candida parapsilosis): inactive
Activity [13]: Active
Activity (CCRF-CEM [14]): 3.63%
Activity (CCRF-CEM [15]): 10.49%
Activity (CCRF-CEM [16]): 57.31%
Activity [17]: Not Active
Activity (CCRF-CEM [18]): 1.72%
Activity (CCRF-CEM [19]): 24.51%
Activity (Nucleic Acid [20]): Active
Activity (CCRF-CEM [21]): 55.69%
Activity (CCRF-CEM [22]): 12.04%
Activity [23]: Not Active
Ratio IC50 (HCT-116): 3.4
Activity (CCRF-CEM [24]): 0.53%
Activity (Candida tropicalis): inactive
Ratio IC50 (BJ [25]): 2
Ratio IC50 (BJ [26]): 2.4
Activity (Nucleic Acid [27]): inactive
Activity [28]: Active
IC50 (BJ [29]): 2090 nM
Activity (Nucleic Acid [30]): Active
Activity (CCRF-CEM [31]): 28.23%
Activity [32]: inactive
Ratio IC50 (A549 [33]): 0.8
Activity (Staphylococcus aureus): inactive
Activity [34]: Active
Activity [35]: Active
Activity (Pichia kudriavzevii): inactive
IC50 (A549 [36]): 2030 nM
Activity (Enterococcus faecalis): inactive
Activity (Pseudomonas aeruginosa [37]): inactive
Ratio IC50 (BJ [38]): 0.7

From ChEMBL document CHEMBL3400013, “Synthesis and biological activity evaluation of hydrazone derivatives based on a Tröger's base skeleton” (Bioorg Med Chem, 2015)
